Measurements of several laboratories.
Lines come from different studies, so protocols differ.
Target: Interleukin-1 receptor-associated kinase 3 (IRAK3, Homo sapiens, UniProt Q9Y616)
Residues used in one study (Q9Y616 1-596): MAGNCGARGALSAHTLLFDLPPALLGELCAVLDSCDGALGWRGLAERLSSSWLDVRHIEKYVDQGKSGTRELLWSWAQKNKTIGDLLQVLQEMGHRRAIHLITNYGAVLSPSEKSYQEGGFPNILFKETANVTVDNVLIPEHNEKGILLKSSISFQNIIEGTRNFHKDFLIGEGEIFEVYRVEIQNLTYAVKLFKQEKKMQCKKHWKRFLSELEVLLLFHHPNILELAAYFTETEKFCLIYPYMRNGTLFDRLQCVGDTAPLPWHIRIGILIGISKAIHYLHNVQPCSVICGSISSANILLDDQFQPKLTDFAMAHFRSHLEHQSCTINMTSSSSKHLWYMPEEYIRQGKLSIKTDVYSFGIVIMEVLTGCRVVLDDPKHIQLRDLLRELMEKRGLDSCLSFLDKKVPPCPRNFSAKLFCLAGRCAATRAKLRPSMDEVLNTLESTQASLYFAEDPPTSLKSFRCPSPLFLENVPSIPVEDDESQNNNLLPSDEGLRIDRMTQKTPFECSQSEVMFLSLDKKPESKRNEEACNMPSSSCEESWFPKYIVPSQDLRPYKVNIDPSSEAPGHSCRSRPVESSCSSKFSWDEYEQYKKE

Structure (SMILES) | assay | conditions | remaining binding [%]
C[C@@H](c1ccc(-n2cnc3c(N)ncnc32)cc1)N1CCc2nn(C)c(Cc3ccccc3)c2C1=O | binding, competition with immobilised ligand | 0.1 µM | 79
CNC(=O)Nc1ccc2c(c1)CC[C@@]21OC(=O)N(CC(=O)N(Cc2ccc(F)cc2)[C@@H](C)C(F)(F)F)C1=O | cell-free assay, competition with immobilised ligand | 1 µM | 95
c1cnn2ncc(-c3ccnc(N4CCC45COC5)n3)c2c1 | binding | 1 µM | 36
C[C@H](NC(=O)c1cnc2n1[C@](C)(Cc1ccc(C#N)cc1)C(=O)N2c1cc(Cl)c(F)c(Cl)c1)C(=O)NC1(c2ccccn2)CC1 | cell-free assay, competition with immobilised ligand | 1 µM | 100
Cc1cnc(Nc2ccc(C(=O)N3CCC(N4CCCC4)CC3)cc2)nc1-c1cc2ccccc2s1 | binding, competition with immobilised ligand | 1 µM | 5.3
c1cncc(-c2cccc(Nc3nccc(NC4CCCCC4)n3)c2)c1 | binding, competition with immobilised ligand | 10 µM | 4.5
N[C@@H]1CCN(c2nccc(-c3cnn4ncccc34)n2)C1 | binding | 1 µM | 100
O=C(NCCCN1CCOCC1)c1ccc(Nc2nccc(-c3cc4ccccc4s3)n2)cc1 | binding, competition with immobilised ligand | 1 µM | 8.4
CCCCN(CCCC)C(=O)CN1C[C@H](c2cc(OC)c3c(c2)OCO3)[C@@H](C(=O)O)[C@@H]1CC(C)(C)CCC | cell-free assay, competition with immobilised ligand | 1 µM | 100
CN(CCCC(F)(F)F)c1nccc(-c2cnn3ncccc23)n1 | binding | 1 µM | 94
Cn1nc(C(F)(F)F)cc1-c1cnc(N2CCc3cc(S(=O)(=O)Nc4c(F)cc(Cl)cc4F)cc(N4CCCC4=O)c32)nc1 | cell-free assay, competition with immobilised ligand | 1 µM | 100
O=C(NCC1CCOCC1)c1n[nH]cc1NC(=O)c1c(F)cccc1F | binding, competition with immobilised ligand | 1 µM | 92
Nc1ncc2c(n1)-c1c([nH]c3ccc(C#CC4CC4)cc13)CCCC2 | binding, competition with immobilised ligand | 1 µM | 71
C[C@H]1CCN(c2nccc(-c3cnn4ncccc34)n2)C1 | binding | 1 µM | 52
COc1cnc(Nc2cccc(S(N)(=O)=O)c2)nc1N1CCN(c2ccccc2)C(=O)C1 | binding, competition with immobilised ligand | 1 µM | 100
COc1ncc2cc3ccccc3nc2c1C#N | cell-free assay, competition with immobilised ligand | 5 µM | 94
COc1ccnn2ncc(-c3ccnc(N(C)C)n3)c12 | binding | 1 µM | 91
Nc1cnc(N2CCc3cc(S(=O)(=O)Nc4c(F)cc(Cl)cc4F)cc(N4CCCC4=O)c32)nc1 | cell-free assay, competition with immobilised ligand | 1 µM | 89
O=C(c1ccc(Nc2ncc(Cl)c(-c3ccc(Cl)s3)n2)cc1)N1CCC(N2CCCC2)CC1 | binding, competition with immobilised ligand | 1 µM | 1.6
Cc1cnn2ncc(-c3ccnc(N(C)C)n3)c2c1 | binding | 1 µM | 70
CCOCCn1cc(C(=O)Nc2ccc(-n3nc(-c4cccnc4)cc3C(F)(F)F)cn2)ccc1=O | cell-free assay, competition with immobilised ligand | 1 µM | 100
